Screening data: PubChem, The Scripps Research Institute Molecular Screening Center
An excerpt weighted towards active compounds, which were near 2.9% of everything screened.
CHO parental Ca: counter-screen for OX1R antagonists: effect in parental CHO cells. parental CHO-K1, ATP-induced calcium, Fluo-8 fluorescence. inhibition, % at 5.6 µM. 330,000 tested, 0.63% active;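 active means inhibition above that plate's mean sample inhibition plus 3 SD, cut at about 26% in these data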
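Test system: untransfected parental CHO cell line. Compound: one dose, 5.6 µM nominal. Detection: intracellular calcium via Fluo-8 no-wash fluorescent dye. Measure: % inhibition. Benchmarks: ATP-challenged DMSO wells low, unchallenged DMSO wells high.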
OX1R antag-1: human HCRTR1 antagonism; O43613; 330,000 tested, 0.43% active; inhibition, % at 5 µM; CHO/OX1R cells, Fluo-8 calcium fluorescence, orexin A;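 active means inhibition above its plate's threshold, mean inhibition of all tested compounds on the plate plus 3 SD, cut at about 37% in these data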
Target sequence (O43613 whole entry, looked up): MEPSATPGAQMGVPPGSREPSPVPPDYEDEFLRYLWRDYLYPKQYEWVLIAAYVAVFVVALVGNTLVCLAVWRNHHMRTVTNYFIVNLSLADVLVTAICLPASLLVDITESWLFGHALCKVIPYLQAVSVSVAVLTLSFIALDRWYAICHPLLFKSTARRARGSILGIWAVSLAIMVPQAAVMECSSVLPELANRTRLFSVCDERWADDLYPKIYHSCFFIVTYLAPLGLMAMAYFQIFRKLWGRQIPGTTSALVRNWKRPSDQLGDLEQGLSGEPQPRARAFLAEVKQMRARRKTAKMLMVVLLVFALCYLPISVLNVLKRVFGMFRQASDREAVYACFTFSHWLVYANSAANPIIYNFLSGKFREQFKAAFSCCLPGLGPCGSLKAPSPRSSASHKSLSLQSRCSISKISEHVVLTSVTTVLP
CHO-K1 Ca antag: counter-screen for M1 antagonists: effect in parental CHO-K1 cells | ATP-induced calcium, Fluo-8 fluorescence | inhibition, % at 3 µM | 360,000 tested, 0.6% active;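 active means inhibition above a per-plate cutoff, the plate's mean sample inhibition plus 3 SD, cut at about 24% in these data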
M1 ag parental: M1 agonist counterscreen hit in parental CHO-K1 cells | activation, % at 3 µM | 360,000 tested, 0.48% active | Fluo-8 calcium fluorescence; scaled to maximal ATP response, vehicle zero | AID 602248; in the data active means activation above about 15%;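 further: untransfected CHO-K1 host cells lacking M1 receptor as counterscreen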
OX1R antag-2: antagonists of human orexin 1 receptor (OX1R) | O43613 | OX1R-expressing cells, FRET antagonist read-out | inhibition, % at 6.6 µM | 330,000 tested, 1.8% active; in the data active means inhibition mostly above about 38%, no sharp cut-off; inactive means mostly below about 40%
M1 PAM parental: M1 PAM counterscreen hit in parental CHO-K1 cells. ATP EC20, Fluo-8 calcium fluorescence; 0% at ATP EC20, 100% at ATP max. activation, % at 3 µM. 360,000 tested, 0.02% active;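 active means activation above the run cutoff, the mean activation of all test compounds plus 3 SD, cut at about 40% in these data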;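 further: peak over basal fluorescence ratio in a 140 s read after ATP addition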
Numbers stand for hits; - = inactive; . = not tested or not shown.

SMILES	CHO parental Ca	OX1R antag-1	CHO-K1 Ca antag	M1 ag parental	OX1R antag-2	M1 PAM parental
COc1ccc(CCNC(=O)CSc2nnc(CNC(=O)c3c(F)cccc3Cl)o2)cc1OC	-	-	-	-	-	-
N#CC1=C(N)Oc2cc(O)c(Cl)cc2C1c1ccccc1F (stereo not drawn)	30	-	-	-	-	-
CCN(CC)c1ccc(C(=O)NNC(=O)c2cccn2C)cc1	-	-	-	-	-	-
C/C(=N/OCC(=O)NCCCCCCNC(=O)CO/N=C(/C)c1cccs1)c1cccs1	-	-	-	-	71	-
Cc1nnc(SCC(=O)NC(C)(C)C)n1NCc1cccc(Br)c1	-	-	-	-	-	-
O=C1NC[C@H](c2ccccc2)OC(=O)[C@@H](Cc2ccc(F)cc2)C/C=C\C[C@H]1CC(=O)N(CCO)Cc1ccccc1	-	-	-	-	56	-
CCN(C(=O)c1ccc(C(C)(C)C)cc1)c1nnc(Cn2nnc3ccccc32)s1	66.3	68.6	31.3	-	-	-
CCSc1nc2ccccc2n1CCC(=O)O	-	-	-	-	-	-
Cc1cc2c(c(=O)n1Cc1ccco1)C(c1cccnc1)C(C#N)=C(N)O2 (stereo not drawn)	-	-	26.3	-	-	-
CCCNC(=O)C1(C)CCN(C(=O)c2cc(F)cc(F)c2)C1 (stereo not drawn)	.	.	-	-	.	-
O=C1C2C3C=CC(CO)(O3)C2C(=O)N1c1ccc(-c2ccccc2)cc1 (stereo not drawn)	60.7	-	.	.	-	.
Cc1nnc(N2C(=O)c3cccc4c([N+](=O)[O-])ccc(c34)C2=O)s1	-	-	-	-	42	-
COc1ccc(-c2noc(C3CCCN(S(=O)(=O)c4cccc(Cl)c4C)C3)n2)cc1OC (stereo not drawn)	-	-	-	-	45	-
O=C(O)c1cccc(Nc2ccncc2[N+](=O)[O-])c1	-	-	-	-	38	-
Cc1nnc(NC(=O)c2ccc3ccccc3n2)s1	-	-	-	20	-	-
CCOC(=O)C1(CCOC)CCN(C/C=C/c2ccccc2OC)CC1	-	-	30.7	-	-	-
Cc1ccc(NC(=O)c2ccc(CNS(=O)(=O)c3cccc(C(F)(F)F)c3)cc2)cc1	-	-	-	-	-	-
Cc1cc(NC(=O)C2(C)CCN2C(C)C)c2ccccc2n1 (stereo not drawn)	.	.	-	-	.	-
CCN1/C(=C/c2ccc3ccccc3[n+]2CC)C=Cc2ccccc21	71	-	32	-	100	-
Cc1ccccc1C(=O)c1cccn1CC(=O)NCCCc1ccccc1	-	-	-	-	-	-
NS(=O)(=O)c1ccc(-c2ccc(C=C3C(=O)c4ccccc4C3=O)o2)cc1	-	-	-	-	-	-
Cc1ccc(NC(=O)CCn2c(=O)c3cccn3c3ccccc32)c(C)c1	-	-	-	-	-	-
O=C(Nc1ccccc1Cl)c1cc(C2CCCN(C(=O)c3cccs3)C2)on1 (stereo not drawn)	.	.	-	-	.	-
CC(=O)NNC(=O)c1sc(=S)n(C)c1C	-	-	-	19	-	-
Cc1cc(N(C)C)nc(Nc2ccccc2)n1	-	-	-	-	-	-
SMILES	CHO parental Ca	OX1R antag-1	CHO-K1 Ca antag	M1 ag parental	OX1R antag-2	M1 PAM parental
COc1ccc(Br)c(C(=O)Nc2ccc(F)cc2)c1	-	-	-	-	-	-
O=C(Cn1c(-c2ccccn2)nc2ccccc21)N/N=C/c1ccccn1	-	-	30	-	-	-
CCCn1c(-c2cccs2)nc2nc3ccccc3nc21	-	-	-	-	64	-
COC(=O)c1nc2n(n1)C(c1ccc(OC)c(OC)c1)C(C(=O)OC1CCCCC1)=C(C)N2 (stereo not drawn)	-	-	28	-	-	-
CCOC(=O)C1CCCN1C(=O)C1(NC(C)=O)CCCC1 (stereo not drawn)	.	.	-	-	.	-
COc1ccc(-c2ccnc3nc(N4CCOCC4)nn23)cc1	-	-	24.3	-	-	-
COCCOc1ccc(C(F)(F)F)cc1NC(=O)c1ccc(C)cc1	39	-	-	-	-	-
CCN1/C(=C/c2ccc3cc(C)ccc3[n+]2CC)Sc2cc(C)ccc21	.	.	43	22	.	-
O=C(Cn1nc(C(=O)O)c2ccccc2c1=O)Nc1cccc(S(=O)(=O)N2CCCCC2)c1	-	60	-	-	-	-
CN(C)CCN1C(=O)c2cccc3cc([N+](=O)[O-])cc(c23)C1=O	.	.	-	-	.	-
O=C1Nc2ccccc2O/C1=C\c1ccccc1Br	-	-	-	-	45	-
COc1cc(/C=C2/SC(N)=NC2=O)ccc1Oc1ccc([N+](=O)[O-])cc1[N+](=O)[O-]	-	-	-	-	-	-
